Measurements of several laboratories.
Compare with care: the assays were run in different laboratories.
Cell line: NCI-H322M
Effect on: cell growth or viability

CCc1n(Cc2ccc3ccccc3n2)cc[n+]1Cc1ccc2ccccc2c1
TGI (SRB): 13.8 µM

COc1cc(-c2ccc(-c3ccc(C(=N)N)nc3)s2)cc(OC)c1OC
GI50 (SRB): 3230 nM

COc1ccc(C(=O)/C=C/c2cc3c(cc2Br)OCO3)cc1S(N)(=O)=O
GI50 (SRB; 48 h): 3800 nM

COc1cccc(Oc2ccccc2NC(=O)CNC(=O)c2cccc3ccccc23)c1
GI50 (SRB; 48 h): 1290 nM

c1ccc2cc(Cn3cc[n+](Cc4ccc5ccccc5c4)c3)ccc2c1
TGI (SRB): 21.3 µM

COc1ccc(C(=O)/C=C/c2cccnc2)cc1S(N)(=O)=O
GI50 (SRB; 48 h): 12300 nM

O=C1NC(=NCc2cccs2)S/C1=C\c1ccc2ncccc2c1
IC50: > 10 µM

S=C([S][Au-][P+](CCCCCC[P+]([Au-][S]C(=S)n1cccn1)(c1ccccc1)c1ccccc1)(c1ccccc1)c1ccccc1)n1cccn1
GI50 (SRB): 417 nM

CCc1n(Cc2ccc3ccccc3n2)cc[n+]1Cc1ccc2ccccc2n1
TGI (SRB): 41.9 µM

O=C1NCCc2[nH]c(-c3ccncc3)cc21
IC50: > 10 µM

COc1ccc(-c2ccc(-c3ccc(C(=N)N)nc3)s2)cc1
GI50 (SRB): 1590 nM

Cc1cc(C)n(C(=S)[S][Au][PH](CCCCCC[PH]([Au][S]C(=S)n2nc(C)cc2C)(c2ccccc2)c2ccccc2)(c2ccccc2)c2ccccc2)n1
GI50 (SRB): 423 nM
